Reference: ChEMBL document CHEMBL4038284, “Synthesis of novel quinoline-based 4,5-dihydro-1H-pyrazoles as potential anticancer, antifungal, antibacterial and antiprotozoal agents” (Eur J Med Chem, 2017)
Values after ≈ are worked out from the molar mass of the structure shown. Active and inactive are the calls of the source. The calls are words filed in the database; no cut-off is given here.

How the values were obtained:
NCI-H522 = experiment: Growth inhibition of human NCI-H522 cells at 10 uM incubated for 48 hrs by sulforhodamine B assay; assay type: functional, cell-based
Outline: (§1)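 NCI 60-line panel, single 10 μM dose. Cells were grown in RPMI-1640 with 5% FBS and 2 mM L-glutamine and pre-incubated 24 h before compound addition (DMSO stock). Exposure was 48 h at 37 °C, 5% CO2. Cells were fixed with cold TCA (10% final), stained with 0.4% SRB, bound dye dissolved in 10 mM Tris base, A515 read. Growth was taken relative to time-zero and untreated control plates.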

TK-10 = experiment: Growth inhibition of human TK10 cells at 10 uM incubated for 48 hrs by sulforhodamine B assay; assay type: functional, cell-based
Outline: (§2)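 NCI-60 single-dose screen at 10 µM for 48 h. Cells were grown in RPMI-1640 with 5% FBS and 2 mM L-glutamine and preincubated 24 h before compound. Time-zero plates were TCA-fixed at compound addition. After exposure, cells were TCA-fixed, stained with SRB and read at 515 nm. Percentage growth was calculated against time-zero and untreated-control absorbances.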

LOX IMVI = experiment: Growth inhibition of human LOXIMVI cells at 10 uM incubated for 48 hrs by sulforhodamine B assay; assay type: functional, cell-based; outline: as §1
Candida albicans [1] = experiment: Antifungal activity against Candida albicans ATCC 10231 incubated for 48 hrs under dark condition by broth microdilution method; assay type: functional; details: ATCC 10231, 48 h
Outline: (§3)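 CLSI M27-A3 broth microdilution in RPMI-1640, DMSO ≤1%, compounds at 250-0.98 µg/mL final. Inoculum 1-5 × 10^3 CFU/mL. Incubated 48 h at 30 °C in a moist dark chamber, read at OD405. MIC80 and MIC50 taken from % inhibition dose-response curves (mean ± SEM, triplicate). Amphotericin B was the positive control.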

Candida albicans [2] = experiment: Growth inhibition of Candida albicans ATCC 10231 at 15.62 ug/ml incubated for 48 hrs under dark condition by broth microdilution method relative to control; assay type: functional; details: ATCC 10231, 48 h, read-out: GI
Outline: (§4)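 CLSI M27-A3 broth microdilution in RPMI-1640, DMSO ≤1%. Inoculum 1-5 × 10^3 CFU/mL. Incubated 48 h at 30 °C, dark. % inhibition = 100 − (OD405 test − sterility control)/(OD405 growth control − sterility control), with growth and sterility control wells. Triplicate.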

HOP-62 = experiment: Growth inhibition of human HOP62 cells at 10 uM incubated for 48 hrs by sulforhodamine B assay; assay type: functional, cell-based
Outline: (§5)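 NCI 60-cell-line screen at a single 10 µM dose. Cells in RPMI-1640 with 5% FBS and 2 mM L-glutamine, pre-incubated 24 h, then treated for 48 h at 37 °C. TCA fixation, sulforhodamine B staining, absorbance at 515 nm. Percentage growth calculated against time-zero and untreated controls.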

COLO 205 = experiment: Growth inhibition of human COLO205 cells at 10 uM incubated for 48 hrs by sulforhodamine B assay; assay type: functional, cell-based; outline: as §5
Staphylococcus aureus [3] = experiment: Antibacterial activity against vancomycin-intermediate Staphylococcus aureus after 24 hrs by resazurin dye based microdilution assay; assay type: functional
Outline: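 MIC taken as the lowest concentration giving visible inhibition and/or by resazurin (1 mg/mL). Gentamicin was the control. Run in duplicate, repeated at least three times.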

SNB-75 = experiment: Growth inhibition of human SNB75 cells at 10 uM incubated for 48 hrs by sulforhodamine B assay; assay type: functional, cell-based; outline: as §2
SN12C = experiment: Growth inhibition of human SN12C cells at 10 uM incubated for 48 hrs by sulforhodamine B assay; assay type: functional, cell-based; outline: as §2
Candida albicans [4] = experiment: Growth inhibition of Candida albicans ATCC 10231 at 125 ug/ml incubated for 48 hrs under dark condition by broth microdilution method relative to control; assay type: functional; details: ATCC 10231, 48 h, read-out: GI; outline: as §4
Neisseria gonorrhoeae = experiment: Antibacterial activity against beta lactamase positive Neisseria gonorrhoeae ATCC 31426 by oxidase test; assay type: functional
Outline: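 Agar dilution MIC on GC agar with 1% isovitalex containing increasing compound concentrations. Plates inoculated with about 1×10^4 CFU (5 µL). MIC is the lowest concentration that inhibited growth, with growth confirmed by oxidase test. Run in duplicate, repeated at least three times.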

Cryptococcus neoformans [5] = experiment: Antifungal activity against Cryptococcus neoformans ATCC 32264 incubated for 48 hrs under dark condition by broth microdilution method; assay type: functional; details: ATCC 32264, 48 h; outline: as §3
M14 = experiment: Growth inhibition of human M14 cells at 10 uM incubated for 48 hrs by sulforhodamine B assay; assay type: functional, cell-based; outline: as §1
U-251 = experiment: Growth inhibition of human U251 cells at 10 uM incubated for 48 hrs by sulforhodamine B assay; assay type: functional, cell-based; outline: as §2
KM12 = experiment: Growth inhibition of human KM12 cells at 10 uM incubated for 48 hrs by sulforhodamine B assay; assay type: functional, cell-based; outline: as §1
SF-539 = experiment: Growth inhibition of human SF539 cells at 10 uM incubated for 48 hrs by sulforhodamine B assay; assay type: functional, cell-based; outline: as §1
SK-MEL-28 = experiment: Growth inhibition of human SK-MEL-28 cells at 10 uM incubated for 48 hrs by sulforhodamine B assay; assay type: functional, cell-based; outline: as §2
Cryptococcus neoformans [6] = experiment: Growth inhibition of Cryptococcus neoformans ATCC 32264 at 15.62 ug/ml incubated for 48 hrs under dark condition by broth microdilution method relative to control; assay type: functional; details: ATCC 32264, 48 h, read-out: GI; outline: as §4
A549 = experiment: Growth inhibition of human A549/ATCC cells at 10 uM incubated for 48 hrs by sulforhodamine B assay; assay type: functional, cell-based; outline: as §5
Cryptococcus neoformans [7] = experiment: Growth inhibition of Cryptococcus neoformans ATCC 32264 at 31.25 ug/ml incubated for 48 hrs under dark condition by broth microdilution method relative to control; assay type: functional; details: ATCC 32264, 48 h, read-out: GI; outline: as §4
Staphylococcus aureus [8] = experiment: Antibacterial activity against methicillin-resistant Staphylococcus aureus ATCC 43300 after 24 hrs by resazurin dye based microdilution assay; assay type: functional; details: ATCC 43300, 24 h
Outline: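 Broth microdilution in Mueller Hinton broth, inoculum 5 × 10^5 – 8 × 10^5. Compound stocks diluted in MHB with 5% DMSO and 0.1% Tween 80. Incubation 24 h at 35-37 °C. MIC is the lowest concentration with visible growth inhibition and/or by resazurin (1 mg/mL) read-out. Gentamicin as control. Run in duplicate, replicated at least three times.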

Candida albicans [9] = experiment: Growth inhibition of Candida albicans ATCC 10231 at 3.4 ug/ml incubated for 48 hrs under dark condition by broth microdilution method relative to control; assay type: functional; details: ATCC 10231, 48 h, read-out: GI
SK-OV-3 = experiment: Growth inhibition of human SKOV3 cells at 10 uM incubated for 48 hrs by sulforhodamine B assay; assay type: functional, cell-based; outline: as §2
MDA-MB-468 = experiment: Growth inhibition of human MDA-MB-468 cells at 10 uM incubated for 48 hrs by sulforhodamine B assay; assay type: functional, cell-based; outline: as §1
MOLT-4 = experiment: Growth inhibition of human MOLT4 cells at 10 uM incubated for 48 hrs by sulforhodamine B assay; assay type: functional, cell-based; outline: as §1
HCT-116 = experiment: Growth inhibition of human HCT116 cells at 10 uM incubated for 48 hrs by sulforhodamine B assay; assay type: functional, cell-based; outline: as §5
Malme-3M = experiment: Growth inhibition of human MALME-3M cells at 10 uM incubated for 48 hrs by sulforhodamine B assay; assay type: functional, cell-based; outline: as §1
HOP-92 = experiment: Growth inhibition of human HOP92 cells at 10 uM incubated for 48 hrs by sulforhodamine B assay; assay type: functional, cell-based; outline: as §1

Row | SMILES | growth inhibition (GI) (NCI-H522) | growth inhibition (GI) (TK-10) | growth inhibition (GI) (LOX IMVI) | MIC50 (Candida albicans [1]) | MIC80 (Candida albicans [1]) | inhibition of growth at 15.62 µg/mL (Candida albicans [2]) | growth inhibition (GI) (HOP-62) | growth inhibition (GI) (COLO 205) | MIC (Staphylococcus aureus [3]) | growth inhibition (GI) (SNB-75) | growth inhibition (GI) (SN12C) | inhibition of growth at 125 µg/mL (Candida albicans [4]) | MIC (Neisseria gonorrhoeae) | MIC50 (Cryptococcus neoformans [5]) | MIC80 (Cryptococcus neoformans [5]) | growth inhibition (GI) (M14) | inhibition of growth at 15.62 µg/mL (Cryptococcus neoformans [6]) | inhibition of growth at 31.25 µg/mL (Cryptococcus neoformans [7]) | MIC (Staphylococcus aureus [8]) | inhibition of growth at 3.4 µg/mL (Candida albicans [9]) | further results
1 | O=CN1N=C(c2ccc(Cl)cc2)CC1c1cccc(Nc2ccnc3cc(Cl)ccc23)c1 (centres undefined) | Active | Active | Active | 250 µg/mL (≈ 542 µM) | ≥ 250 µg/mL | 22.7% | Active | Active | > 1000 µg/mL | Active | Active | 35.7% | > 1000 µg/mL | 31.2 µg/mL (≈ 67.7 µM) | ≥ 250 µg/mL | Active | 44% | 55.7% | > 1000 µg/mL | 9.81% | growth inhibition (GI) (U-251): Active; growth inhibition (GI) (KM12): Active; growth inhibition (GI) (SF-539): Active; growth inhibition (GI) (SK-MEL-28): Active; growth inhibition (GI) (A549): Active; growth inhibition (GI) (SK-OV-3): Active; growth inhibition (GI) (MDA-MB-468): Active; growth inhibition (GI) (MOLT-4): Active; growth inhibition (GI) (HCT-116): Active; growth inhibition (GI) (Malme-3M): Active; growth inhibition (GI) (HOP-92): Active
2 | COc1ccc(C2=NN(c3ccc(Cl)cc3)C(c3cccc(Nc4ccnc5cc(Cl)ccc45)c3)C2)cc1 (centres undefined) | inactive | inactive | inactive | ≥ 250 µg/mL | ≥ 250 µg/mL | 0% | inactive | inactive | > 1000 µg/mL | inactive | inactive | 1.92% | > 1000 µg/mL | 250 µg/mL (≈ 463 µM) | ≥ 250 µg/mL | inactive | 12.6% | 13.1% | > 1000 µg/mL | 0% | growth inhibition (GI) (U-251): inactive; growth inhibition (GI) (KM12): inactive; growth inhibition (GI) (SF-539): inactive; growth inhibition (GI) (SK-MEL-28): inactive; growth inhibition (GI) (A549): inactive; growth inhibition (GI) (SK-OV-3): inactive; growth inhibition (GI) (MDA-MB-468): inactive; growth inhibition (GI) (MOLT-4): inactive; growth inhibition (GI) (HCT-116): inactive; growth inhibition (GI) (Malme-3M): inactive; growth inhibition (GI) (HOP-92): inactive
3 | O=Cc1cccc(Nc2ccnc3cc(Cl)ccc23)c1 |  |  |  | 250 µg/mL (≈ 884 µM) | ≥ 250 µg/mL | 10.8% |  |  | 125 µg/mL (≈ 442 µM) |  |  | 34.8% | 500 µg/mL (≈ 1770 µM) | 250 µg/mL (≈ 884 µM) | 250 µg/mL (≈ 884 µM) |  | 9.47% | 14.3% | 500 µg/mL (≈ 1770 µM) | 1.33% | 
